Measured values reported in ChEMBL document CHEMBL4130549, “Synthesis and bioactivities study of new antibacterial peptide mimics: The dialkyl cationic amphiphiles” (Eur J Med Chem, 2018).
Active and inactive are the calls of the source. The rule behind the calls is not given here.

Legend:
[1] = system: Klebsiella pneumoniae; test: Antibacterial activity against carbapenemase-producing Klebsiella pneumoniae isolate K10 after 16 to 20 hrs by broth microdilution method; format: functional
Procedure, shortened: (§1)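 Broth microdilution per CLSI in cation-adjusted Mueller-Hinton broth; 4-6 h cultures (~10⁸ CFU/mL) diluted to ~10⁶ CFU/mL and mixed 1:1 with twofold dilutions of water-dissolved compound (256 to 0.5 µg/mL). Incubated 16-20 h at 37 °C; MIC read visually. Each concentration run in duplicate, whole experiment repeated at least twice. MRSA, KPC and NDM-1 strains were clinical isolates.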

[2] = system: Staphylococcus aureus; test: Antibacterial activity against methicillin-resistant Staphylococcus aureus isolate M7 after 16 to 20 hrs by broth microdilution method; format: functional
Procedure, shortened: (§2)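 CLSI broth microdilution in cation-adjusted Mueller-Hinton broth. A 4-6 h culture was diluted to about 10⁶ CFU/mL and mixed 1:1 with twofold compound dilutions (256–0.5 µg/mL before mixing) prepared from aqueous stocks. Plates were incubated at 37 °C for 16-20 h. Each concentration was tested in duplicate, and the experiment was repeated at least twice.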

[3] = system: Escherichia coli; test: Induction of inner membrane permeabilization in Escherichia coli ATCC 25922 at 20 ug/ml measured every 2 mins for 12 mins by propidium iodide staining based fluorescence assay; format: functional, organism-based
Procedure, shortened: (§3)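 Mid-log cells (~10^8 CFU/mL) pre-incubated with propidium iodide (10 µM, 50 µL), 30 min for S. aureus and 40 min for E. coli. Fluorescence (ex 535/em 617 nm) read for 8 min, then compound added to 20 µg/mL final and monitored every 2 min for 12 min. Water-treated control.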

[4] = system: Klebsiella pneumoniae; test: Antibacterial activity against carbapenemase-producing Klebsiella pneumoniae isolate K8 after 16 to 20 hrs by broth microdilution method; format: functional; procedure, shortened: as §1
[5] = system: Klebsiella pneumoniae; test: Antibacterial activity against carbapenemase-producing Klebsiella pneumoniae isolate K1 after 16 to 20 hrs by broth microdilution method; format: functional; procedure, shortened: as §1
[6] = system: Staphylococcus aureus; test: Antibacterial activity against methicillin-resistant Staphylococcus aureus isolate M10 after 16 to 20 hrs by broth microdilution method; format: functional; procedure, shortened: as §2
[7] = system: Escherichia coli; test: Induction of outer membrane permeabilization in Escherichia coli ATCC 25922 at 20 ug/ml measured every 2 mins for 12 mins by NPN staining based fluorescence assay; format: functional, organism-based
Procedure, shortened: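 Mid-log E. coli (~10^8 CFU/mL) in black plates pre-incubated about 40 min with NPN (10 µM, 50 µL). Baseline read 8 min (ex 350/em 420 nm), then compound added to 20 µg/mL final and fluorescence followed every 2 min for 12 min. Water-treated control.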

[8] = system: Staphylococcus aureus; test: Antibacterial activity against methicillin-resistant Staphylococcus aureus isolate M2 after 16 to 20 hrs by broth microdilution method; format: functional; procedure, shortened: as §2
[9] = system: Klebsiella pneumoniae; test: Antibacterial activity against carbapenemase-producing Klebsiella pneumoniae isolate K3 after 16 to 20 hrs by broth microdilution method; format: functional; procedure, shortened: as §1
[10] = system: Staphylococcus aureus; test: Antibacterial activity against methicillin-resistant Staphylococcus aureus isolate M6 after 16 to 20 hrs by broth microdilution method; format: functional; procedure, shortened: as §2
[11] = system: Enterobacteriaceae; test: Antibacterial activity against NDM-1-producing Enterobacteriaceae isolate N5 after 16 to 20 hrs by broth microdilution method; format: functional; procedure, shortened: as §1
[12] = system: Enterobacteriaceae; test: Antibacterial activity against NDM-1-producing Enterobacteriaceae isolate N6 after 16 to 20 hrs by broth microdilution method; format: functional; procedure, shortened: as §1
[13] = system: Staphylococcus aureus; test: Antibacterial activity against methicillin-resistant Staphylococcus aureus isolate M8 after 16 to 20 hrs by broth microdilution method; format: functional; procedure, shortened: as §2
[14] = Hemolytic activity in sheep RBC after 1 hr; format: ADME, cell-based, Ovis aries, Erythrocyte; conditions: sheep red blood cells (erythrocytes)
Procedure, shortened: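 Sheep RBCs suspended at 5% in PBS; 150 µL added to 50 µL compound dilutions (5120 to 10 µg/mL series). Incubated 1 h at 37 °C, then centrifuged; supernatant absorbance read at 540 nm. Lysis (%) = (A−A0)/(Atotal−A0)×100, with untreated 5% RBC as A0 and 0.1% Triton X-100 as total.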

[15] = system: Klebsiella pneumoniae; test: Antibacterial activity against carbapenemase-producing Klebsiella pneumoniae isolate K5 after 16 to 20 hrs by broth microdilution method; format: functional; procedure, shortened: as §1
[16] = system: Staphylococcus aureus; test: Antibacterial activity against methicillin-resistant Staphylococcus aureus isolate M4 after 16 to 20 hrs by broth microdilution method; format: functional; procedure, shortened: as §2
[17] = system: Enterobacteriaceae; test: Antibacterial activity against NDM-1-producing Enterobacteriaceae isolate N3 after 16 to 20 hrs by broth microdilution method; format: functional; procedure, shortened: as §1
[18] = system: Staphylococcus aureus; test: Antibacterial activity against methicillin-resistant Staphylococcus aureus isolate M3 after 16 to 20 hrs by broth microdilution method; format: functional; procedure, shortened: as §2
[19] = system: Enterobacteriaceae; test: Antibacterial activity against NDM-1-producing Enterobacteriaceae isolate N9 after 16 to 20 hrs by broth microdilution method; format: functional; procedure, shortened: as §1
[20] = system: Klebsiella pneumoniae; test: Antibacterial activity against carbapenemase-producing Klebsiella pneumoniae isolate K6 after 16 to 20 hrs by broth microdilution method; format: functional; procedure, shortened: as §1
[21] = system: Klebsiella pneumoniae; test: Antibacterial activity against carbapenemase-producing Klebsiella pneumoniae isolate K2 after 16 to 20 hrs by broth microdilution method; format: functional; procedure, shortened: as §1
[22] = system: Salmonella enterica; test: Antibacterial activity against Salmonella enterica after 16 to 20 hrs by broth microdilution method; format: functional; procedure, shortened: as §1
[23] = system: Enterobacteriaceae; test: Antibacterial activity against NDM-1-producing Enterobacteriaceae isolate N7 after 16 to 20 hrs by broth microdilution method; format: functional; procedure, shortened: as §1
[24] = system: Klebsiella pneumoniae; test: Antibacterial activity against carbapenemase-producing Klebsiella pneumoniae isolate K9 after 16 to 20 hrs by broth microdilution method; format: functional; procedure, shortened: as §1
[25] = system: Enterobacteriaceae; test: Antibacterial activity against NDM-1-producing Enterobacteriaceae after 16 to 20 hrs by broth microdilution method; format: functional; procedure, shortened: as §1
[26] = system: Staphylococcus aureus; test: Induction of cytoplasmic membrane depolarization in Staphylococcus aureus ATCC 29213 at 20 ug/ml measured every 2 mins for 12 mins by diSC35 staining based fluorescence assay; format: functional, organism-based
Procedure, shortened: (§4)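 Mid-log cells (4–6 h) pelleted, washed and resuspended (~10^8 CFU/mL) in PBS for S. aureus, or in 5 mM HEPES, 5 mM glucose and 100 mM KCl (1:1:1) for E. coli. Preloaded with diSC35 (10 µM, 50 µL), 30 min for S. aureus and 40 min plus EDTA (200 µM, 50 µL) for E. coli. Baseline read 8 min (ex 622/em 670 nm), then compound added to 20 µg/mL final and read every 2 min for 12 min. Water control.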

[27] = system: Staphylococcus aureus; test: Induction of inner membrane permeabilization in Staphylococcus aureus ATCC 29213 at 20 ug/ml measured every 2 mins for 12 mins by propidium iodide staining based fluorescence assay; format: functional, organism-based; procedure, shortened: as §3
[28] = system: Klebsiella pneumoniae; test: Antibacterial activity against carbapenemase-producing Klebsiella pneumoniae after 16 to 20 hrs by broth microdilution method; format: functional; procedure, shortened: as §1
[29] = system: Staphylococcus aureus; test: Antibacterial activity against methicillin-resistant Staphylococcus aureus after 16 to 20 hrs by broth microdilution method; format: functional; procedure, shortened: as §2
[30] = system: Enterobacteriaceae; test: Antibacterial activity against NDM-1-producing Enterobacteriaceae isolate N1 after 16 to 20 hrs by broth microdilution method; format: functional; procedure, shortened: as §1
[31] = system: Escherichia coli; test: Antibacterial activity against Escherichia coli ATCC 25922 after 16 to 20 hrs by broth microdilution method; format: functional; procedure, shortened: as §1
[32] = system: Enterobacteriaceae; test: Antibacterial activity against NDM-1-producing Enterobacteriaceae isolate N8 after 16 to 20 hrs by broth microdilution method; format: functional; procedure, shortened: as §1
[33] = system: Enterococcus faecalis; test: Antibacterial activity against Enterococcus faecalis after 16 to 20 hrs by broth microdilution method; format: functional; procedure, shortened: as §1
[34] = system: Staphylococcus aureus; test: Antibacterial activity against Staphylococcus aureus ATCC 29213 after 16 to 20 hrs by broth microdilution method; format: functional; procedure, shortened: as §2
[35] = system: Enterobacteriaceae; test: Antibacterial activity against NDM-1-producing Enterobacteriaceae isolate N2 after 16 to 20 hrs by broth microdilution method; format: functional; procedure, shortened: as §1
[36] = system: Klebsiella pneumoniae; test: Antibacterial activity against carbapenemase-producing Klebsiella pneumoniae isolate K4 after 16 to 20 hrs by broth microdilution method; format: functional; procedure, shortened: as §1
[37] = system: Klebsiella pneumoniae; test: Antibacterial activity against carbapenemase-producing Klebsiella pneumoniae isolate K7 after 16 to 20 hrs by broth microdilution method; format: functional; procedure, shortened: as §1
[38] = system: Enterobacteriaceae; test: Antibacterial activity against NDM-1-producing Enterobacteriaceae isolate N10 after 16 to 20 hrs by broth microdilution method; format: functional; procedure, shortened: as §1
[39] = system: Staphylococcus aureus; test: Antibacterial activity against methicillin-resistant Staphylococcus aureus isolate M5 after 16 to 20 hrs by broth microdilution method; format: functional; procedure, shortened: as §2
[40] = system: Staphylococcus aureus; test: Antibacterial activity against methicillin-resistant Staphylococcus aureus isolate M1 after 16 to 20 hrs by broth microdilution method; format: functional; procedure, shortened: as §2
[41] = system: Escherichia coli; test: Induction of cytoplasmic membrane depolarization in Escherichia coli ATCC 25922 at 20 ug/ml measured every 2 mins for 12 mins by diSC35 staining based fluorescence assay; format: functional, organism-based; procedure, shortened: as §4
[42] = system: Staphylococcus aureus; test: Antibacterial activity against methicillin-resistant Staphylococcus aureus isolate M9 after 16 to 20 hrs by broth microdilution method; format: functional; procedure, shortened: as §2
[43] = system: Enterobacteriaceae; test: Antibacterial activity against NDM-1-producing Enterobacteriaceae isolate N4 after 16 to 20 hrs by broth microdilution method; format: functional; procedure, shortened: as §1

## CCCCCCCN(CCCCCCC)C(=O)[C@@H](N)CCCCN.Cl.Cl
[1]
  MIC: 16 µg/mL
[2]
  MIC: 4 µg/mL
[3]
  Activity: Active
[4]
  MIC: 16 µg/mL
[5]
  MIC: 16 µg/mL
[6]
  MIC: 4 µg/mL
[7]
  Activity: Active
[8]
  MIC: 16 µg/mL
[9]
  MIC: 16 µg/mL
[10]
  MIC: 4 µg/mL
[11]
  MIC: 16 µg/mL
[12]
  MIC: 16 µg/mL
[13]
  MIC: 8 µg/mL
[14]
  HC50 at 1 h: 434 µg/mL
[15]
  MIC: 16 µg/mL
[16]
  MIC: 16 µg/mL
[17]
  MIC: 32 µg/mL
[18]
  MIC: 16 µg/mL
[19]
  MIC: 16 µg/mL
[20]
  MIC: 16 µg/mL
[21]
  MIC: 16 µg/mL
[22]
  MIC: 16 µg/mL
[23]
  MIC: 32 µg/mL
[24]
  MIC: 16 µg/mL
[25]
  MIC: 16 µg/mL
[26]
  Activity: Active
[27]
  Activity: Active
[28]
  MIC: 16 µg/mL
[29]
  MIC: 4 µg/mL
[30]
  MIC: 32 µg/mL
[31]
  MIC: 8 µg/mL
[32]
  MIC: 32 µg/mL
[33]
  MIC: 8 µg/mL
[34]
  MIC: 8 µg/mL
[35]
  MIC: 32 µg/mL
[36]
  MIC: 16 µg/mL
[37]
  MIC: 16 µg/mL
[38]
  MIC: 16 µg/mL
[39]
  MIC: 8 µg/mL
[40]
  MIC: 8 µg/mL
[41]
  Activity: Active
[42]
  MIC: 4 µg/mL
[43]
  MIC: 32 µg/mL

## CCCCCCCCN(CCCCCCCC)C(=O)[C@@H](N)CO.Cl
[1]
  MIC: 32 µg/mL
[2]
  MIC: 2 µg/mL
[3]
  Activity: Active
[4]
  MIC: 32 µg/mL
[5]
  MIC: 32 µg/mL
[6]
  MIC: 2 µg/mL
[7]
  Activity: Active
[8]
  MIC: 4 µg/mL
[9]
  MIC: 32 µg/mL
[10]
  MIC: 4 µg/mL
[11]
  MIC: 16 µg/mL
[12]
  MIC: 16 µg/mL
[13]
  MIC: 4 µg/mL
[14]
  HC50 at 1 h: > 1000 µg/mL
[15]
  MIC: 32 µg/mL
[16]
  MIC: 4 µg/mL
[17]
  MIC: 16 µg/mL
[18]
  MIC: 4 µg/mL
[19]
  MIC: 32 µg/mL
[20]
  MIC: 32 µg/mL
[21]
  MIC: 32 µg/mL
[22]
  MIC: 8 µg/mL
[23]
  MIC: 32 µg/mL
[24]
  MIC: 32 µg/mL
[25]
  MIC: 16 µg/mL
[26]
  Activity: Active
[27]
  Activity: Active
[28]
  MIC: 32 µg/mL
[29]
  MIC: 2 µg/mL
[30]
  MIC: 32 µg/mL
[31]
  MIC: 8 µg/mL
[32]
  MIC: 32 µg/mL
[33]
  MIC: 2 µg/mL
[34]
  MIC: 4 µg/mL
[35]
  MIC: 32 µg/mL
[36]
  MIC: 32 µg/mL
[37]
  MIC: 32 µg/mL
[38]
  MIC: 32 µg/mL
[39]
  MIC: 4 µg/mL
[40]
  MIC: 4 µg/mL
[41]
  Activity: Active
[42]
  MIC: 4 µg/mL
[43]
  MIC: 16 µg/mL
